Experimental data pooled from the literature.
Protocols differ between the studies behind these lines. pIC50: −log10 of the molar value.
Cell line: HEK293
Read-out: cell growth or viability

SMILES	test	conditions	pIC50
CC(=O)O[C@H](C)C(=O)CCCCC[C@@H]1NC(=O)[C@H]2CCCN2C(=O)[C@H](Cc2ccccc2)NC(=O)C(C)(C)NC1=O	XTT		8.22
Cc1nc2ccccc2c(O)c1-c1ccc(Cl)cc1			< 5.00
C[C@@H](O)C(=O)CCCCCCC(=O)Nc1ccccc1	XTT		4.45
CCCCCCCCc1c(C)[nH]c(C)c(C#N)c1=O			< 5.00
O=c1cc(CCl)c2cc(O)ccc2o1	MTT	36 h	< 4.70
Cc1[nH]c(C)c(-c2ccc(C(=O)c3ccc(Cl)cc3)cc2)c(=O)c1Br			< 5.00
CC(=O)Oc1ccc2oc(=O)cc(CSC(C)=O)c2c1	MTT	36 h	< 4.70
c1ccc2c(OCCCCCCN3CCCCCC3)cccc2c1		48 h	4.93
Cc1c(C)c2c(O)cc(O)cc2oc1=O	MTT	36 h	< 4.70
COc1cccc2c1C(=O)c1c(O)c3c(c(O)c1C2=O)C[C@@](O)(C(=O)CO)C[C@@H]3O[C@H]1C[C@H](N)[C@H](O)[C@H](C)O1	MTT	24 h	< 4.40
CCCc1ccc(OCCCCCN2CCCCCC2)cc1		48 h	4.48
C[C@@H](O)C(=O)CCCCC[C@@H]1NC(=O)[C@H]2CCCN2C(=O)[C@H](Cc2ccccc2)NC(=O)C(C)(C)NC1=O	XTT		7.40
O=C(c1cc(-c2cccs2)[nH]n1)N1CCN(S(=O)(=O)c2ccc(Cl)s2)CC1			< 5.00
CC(=O)SCc1cc(=O)oc2ccc(O)cc12	MTT	36 h	< 4.70
